Source: ChEMBL document CHEMBL3044653, “Synthesis and herbicidal activity of 2-(substituted phenoxyacetoxy)alkyl-5,5-dimethyl-1,3,2-dioxaphosphinan-2-one” (J Agric Food Chem, 2012)

Legend:
Digitaria sanguinalis [1] = assay: Post-emergence herbicidal activity against Digitaria sanguinalis (hairy crabgrass) assessed as inhibition at 37.5 g/hectare treated at one-leaf stage by green house assay; type: functional
How it was run: (§1)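 Monocot weeds were sprayed postemergence in the greenhouse at the one-leaf stage with diluted formulation solutions. Primary dose was 150 g ai/ha, with follow-up doses of 75 and 37.5 g ai/ha for selected compounds. Activity is scored as percent herbicidal damage compared with an untreated control.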

Gossypium hirsutum = assay: Toxicity in Gossypium hirsutum (cotton) plant assessed as inhibition at 150 g/hectare; type: organism-based; conditions: in vivo
How it was run: (§2)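 For crop selectivity, conventional crop varieties were planted in 12 cm diameter plots and given a postemergence treatment at 150 g ai/ha. Injury was scored as percent inhibition, with 0–10% classed as safe to the crop.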

Amaranthus retroflexus [2] = assay: Post-emergence herbicidal activity against Amaranthus retroflexus assessed as inhibition at 150 g/hectare by green house assay; type: functional
[3] = tested on: Brassica rapa subsp. oleifera; assay: Post-emergence herbicidal activity against Brassica rapa subsp. oleifera assessed as inhibition at 150 g/hectare by green house assay; type: functional
[4] = tested on: Brassica rapa subsp. chinensis; assay: Post-emergence herbicidal activity against Brassica rapa subsp. chinensis assessed as inhibition at 75 g/hectare by green house assay; type: functional
Eclipta prostrata [5] = assay: Post-emergence herbicidal activity against Eclipta prostrata assessed as inhibition at 150 g/hectare treated at two-leaf stage by green house assay; type: functional
How it was run: (§3)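 Greenhouse postemergence spray of diluted formulation solutions onto broadleaf weeds at the two-leaf stage. Primary screen at 150 g ai/ha, with selected compounds retested at 75 and 37.5 g ai/ha. Abutilon was tested at 150 g ai/ha only. Read-out is percent herbicidal damage relative to an untreated control.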

Eclipta prostrata [6] = assay: Post-emergence herbicidal activity against Eclipta prostrata assessed as inhibition at 75 g/hectare treated at two-leaf stage by green house assay; type: functional; how it was run: as §3
Brassica juncea [7] = assay: Post-emergence herbicidal activity against Brassica juncea assessed as inhibition at 150 g/hectare treated at two-leaf stage by green house assay; type: functional; how it was run: as §3
Echinochloa crus-galli [8] = assay: Post-emergence herbicidal activity against Echinochloa crus-galli (barnyard grass) assessed as inhibition at 75 g/hectare treated at one-leaf stage by green house assay; type: functional; how it was run: as §1
Glycine max = assay: Toxicity in Glycine max (soybean) plant assessed as inhibition at 150 g/hectare; type: organism-based; conditions: in vivo; how it was run: as §2
Digitaria sanguinalis [9] = assay: Post-emergence herbicidal activity against Digitaria sanguinalis (hairy crabgrass) assessed as inhibition at 75 g/hectare treated at one-leaf stage by green house assay; type: functional; how it was run: as §1
Echinochloa crus-galli [10] = assay: Post-emergence herbicidal activity against Echinochloa crus-galli (barnyard grass) assessed as inhibition at 37.5 g/hectare treated at one-leaf stage by green house assay; type: functional; how it was run: as §1
Oryza sativa = assay: Toxicity in Oryza sativa (rice) plant assessed as inhibition at 150 g/hectare; type: organism-based; conditions: in vivo; how it was run: as §2
Echinochloa crus-galli [11] = assay: Post-emergence herbicidal activity against Echinochloa crus-galli (barnyard grass) assessed as inhibition at 150 g/hectare treated at one-leaf stage by green house assay; type: functional; how it was run: as §1
Amaranthus retroflexus [12] = assay: Post-emergence herbicidal activity against Amaranthus retroflexus assessed as inhibition at 75 g/hectare by green house assay; type: functional
Chenopodium album [13] = assay: Post-emergence herbicidal activity against Chenopodium album assessed as inhibition at 75 g/hectare by green house assay; type: functional
Ammannia baccifera [14] = assay: Post-emergence herbicidal activity against Ammannia baccifera assessed as inhibition at 150 g/hectare by green house assay; type: functional
Radish [15] = assay: Post-emergence herbicidal activity against Raphanus sativus (radish) assessed as inhibition at 150 g/hectare by green house assay; type: functional
[16] = tested on: Brassica rapa subsp. oleifera; assay: Post-emergence herbicidal activity against Brassica rapa subsp. oleifera assessed as inhibition at 75 g/hectare by green house assay; type: functional
Abutilon theophrasti = assay: Post-emergence herbicidal activity against Abutilon theophrasti (velvetleaf) assessed as inhibition at 150 g/hectare treated at two-leaf stage by green house assay; type: functional; how it was run: as §3
Chenopodium album [17] = assay: Post-emergence herbicidal activity against Chenopodium album assessed as inhibition at 150 g/hectare by green house assay; type: functional
Brassica juncea [18] = assay: Post-emergence herbicidal activity against Brassica juncea assessed as inhibition at 75 g/hectare by green house assay; type: functional
Setaria viridis [19] = assay: Post-emergence herbicidal activity against Setaria viridis (green foxtail) assessed as inhibition at 150 g/hectare treated at one-leaf stage by green house assay; type: functional; how it was run: as §1
Brassica napus = assay: Toxicity in Brassica napus (oilseed rape) assessed as inhibition at 150 g/hectare; type: functional; how it was run: as §2
Ammannia baccifera [20] = assay: Post-emergence herbicidal activity against Ammannia baccifera assessed as inhibition at 75 g/hectare by green house assay; type: functional
Setaria viridis [21] = assay: Post-emergence herbicidal activity against Setaria viridis (green foxtail) assessed as inhibition at 75 g/hectare treated at one-leaf stage by green house assay; type: functional; how it was run: as §1
Ipomoea nil [22] = assay: Post-emergence herbicidal activity against Ipomoea nil (Japanese morning glory) assessed as inhibition at 75 g/hectare by green house assay; type: functional
Amaranthus retroflexus [23] = assay: Post-emergence herbicidal activity against Amaranthus retroflexus assessed as inhibition at 150 g/hectare treated at two-leaf stage by green house assay; type: functional; how it was run: as §3
Radish [24] = assay: Post-emergence herbicidal activity against Raphanus sativus (radish) assessed as inhibition at 75 g/hectare by green house assay; type: functional
Eclipta prostrata [25] = assay: Post-emergence herbicidal activity against Eclipta prostrata assessed as inhibition at 37.5 g/hectare treated at two-leaf stage by green house assay; type: functional; how it was run: as §3
[26] = tested on: Brassica rapa subsp. chinensis; assay: Post-emergence herbicidal activity against Brassica rapa subsp. chinensis assessed as inhibition at 150 g/hectare by green house assay; type: functional
Pontederia vaginalis [27] = assay: Post-emergence herbicidal activity against Monochoria vaginalis assessed as inhibition at 75 g/hectare by green house assay; type: functional
Pontederia vaginalis [28] = assay: Post-emergence herbicidal activity against Monochoria vaginalis assessed as inhibition at 150 g/hectare by green house assay; type: functional
Brassica oleracea [29] = assay: Post-emergence herbicidal activity against Brassica oleracea assessed as inhibition at 75 g/hectare by green house assay; type: functional
Brassica oleracea [30] = assay: Post-emergence herbicidal activity against Brassica oleracea assessed as inhibition at 150 g/hectare by green house assay; type: functional
Digitaria sanguinalis [31] = assay: Post-emergence herbicidal activity against Digitaria sanguinalis (hairy crabgrass) assessed as inhibition at 150 g/hectare treated at one-leaf stage by green house assay; type: functional; how it was run: as §1
Brassica juncea [32] = assay: Post-emergence herbicidal activity against Brassica juncea assessed as inhibition at 37.5 g/hectare treated at two-leaf stage by green house assay; type: functional; how it was run: as §3
Amaranthus retroflexus [33] = assay: Post-emergence herbicidal activity against Amaranthus retroflexus assessed as inhibition at 75 g/hectare treated at two-leaf stage by green house assay; type: functional; how it was run: as §3
Zea mays = assay: Toxicity in Zea mays (maize) plant assessed as inhibition at 150 g/hectare; type: organism-based; conditions: in vivo; how it was run: as §2
Ipomoea nil [34] = assay: Post-emergence herbicidal activity against Ipomoea nil (Japanese morning glory) assessed as inhibition at 150 g/hectare by green house assay; type: functional
Brassica juncea [35] = assay: Post-emergence herbicidal activity against Brassica juncea assessed as inhibition at 75 g/hectare treated at two-leaf stage by green house assay; type: functional; how it was run: as §3
Triticum aestivum = assay: Toxicity in Triticum aestivum (wheat) plant assessed as inhibition at 150 g/hectare; type: organism-based; conditions: in vivo; how it was run: as §2
Brassica juncea [36] = assay: Post-emergence herbicidal activity against Brassica juncea assessed as inhibition at 150 g/hectare by green house assay; type: functional
Setaria viridis [37] = assay: Post-emergence herbicidal activity against Setaria viridis (green foxtail) assessed as inhibition at 37.5 g/hectare treated at one-leaf stage by green house assay; type: functional; how it was run: as §1
Amaranthus retroflexus [38] = assay: Post-emergence herbicidal activity against Amaranthus retroflexus assessed as inhibition at 37.5 g/hectare treated at two-leaf stage by green house assay; type: functional; how it was run: as §3

CC1(C)COP(=O)(C(OC(=O)COc2ccc(Cl)cc2Cl)c2ccco2)OC1 (stereo not given)
inhibition at 37.5 g/ha (Digitaria sanguinalis [1]): 0% | inhibition (INH) (Gossypium hirsutum): 30% | inhibition at 150 g/ha (Amaranthus retroflexus [2]): 80% | inhibition at 150 g/ha [3]: 95% | inhibition at 75 g/ha [4]: 70% | inhibition at 150 g/ha (Eclipta prostrata [5]): 80% | inhibition at 75 g/ha (Eclipta prostrata [6]): 62% | inhibition at 150 g/ha (Brassica juncea [7]): 95% | inhibition at 75 g/ha (Echinochloa crus-galli [8]): 0% | inhibition (INH) (Glycine max): 30% | inhibition at 75 g/ha (Digitaria sanguinalis [9]): 0% | inhibition at 37.5 g/ha (Echinochloa crus-galli [10]): 0% | inhibition (INH) (Oryza sativa): 40% | inhibition at 150 g/ha (Echinochloa crus-galli [11]): 30% | inhibition at 75 g/ha (Amaranthus retroflexus [12]): 70% | inhibition at 75 g/ha (Chenopodium album [13]): 70% | inhibition at 150 g/ha (Ammannia baccifera [14]): 100% | inhibition at 150 g/ha (Radish [15]): 85% | inhibition at 75 g/ha [16]: 80% | inhibition at 150 g/ha (Abutilon theophrasti): 90% | inhibition at 150 g/ha (Chenopodium album [17]): 80% | inhibition at 75 g/ha (Brassica juncea [18]): 90% | inhibition at 150 g/ha (Setaria viridis [19]): 30% | inhibition at 150 g/ha (Brassica napus): 40% | inhibition at 75 g/ha (Ammannia baccifera [20]): 100% | inhibition at 75 g/ha (Setaria viridis [21]): 0% | inhibition at 75 g/ha (Ipomoea nil [22]): 100% | inhibition at 150 g/ha (Amaranthus retroflexus [23]): 80% | inhibition at 75 g/ha (Radish [24]): 80% | inhibition at 37.5 g/ha (Eclipta prostrata [25]): 60% | inhibition at 150 g/ha [26]: 80% | inhibition at 75 g/ha (Pontederia vaginalis [27]): 100% | inhibition at 150 g/ha (Pontederia vaginalis [28]): 100% | inhibition at 75 g/ha (Brassica oleracea [29]): 80% | inhibition at 150 g/ha (Brassica oleracea [30]): 85% | inhibition at 150 g/ha (Digitaria sanguinalis [31]): 40% | inhibition at 37.5 g/ha (Brassica juncea [32]): 85% | inhibition at 75 g/ha (Amaranthus retroflexus [33]): 70% | inhibition (INH) (Zea mays): 0% | inhibition at 150 g/ha (Ipomoea nil [34]): 100% | inhibition at 75 g/ha (Brassica juncea [35]): 90% | inhibition (INH) (Triticum aestivum): 10% | inhibition at 150 g/ha (Brassica juncea [36]): 95% | inhibition at 37.5 g/ha (Setaria viridis [37]): 0% | inhibition at 37.5 g/ha (Amaranthus retroflexus [38]): 50%

O=C(O)CNCP(=O)(O)O [GLYPHOSATE]
inhibition at 150 g/ha (Amaranthus retroflexus [2]): 90% | inhibition at 150 g/ha [3]: 100% | inhibition at 75 g/ha [4]: 70% | inhibition at 75 g/ha (Amaranthus retroflexus [12]): 90% | inhibition at 75 g/ha (Chenopodium album [13]): 70% | inhibition at 150 g/ha (Ammannia baccifera [14]): 100% | inhibition at 150 g/ha (Radish [15]): 65% | inhibition at 75 g/ha [16]: 100% | inhibition at 150 g/ha (Chenopodium album [17]): 90% | inhibition at 75 g/ha (Brassica juncea [18]): 30% | inhibition at 75 g/ha (Ammannia baccifera [20]): 100% | inhibition at 75 g/ha (Ipomoea nil [22]): 60% | inhibition at 75 g/ha (Radish [24]): 60% | inhibition at 150 g/ha [26]: 80% | inhibition at 75 g/ha (Pontederia vaginalis [27]): 100% | inhibition at 150 g/ha (Pontederia vaginalis [28]): 100% | inhibition at 75 g/ha (Brassica oleracea [29]): 70% | inhibition at 150 g/ha (Brassica oleracea [30]): 80% | inhibition at 150 g/ha (Ipomoea nil [34]): 60% | inhibition at 150 g/ha (Brassica juncea [36]): 80%
